Legend:
Format in all cases: cell-based
[1] = molecular target: T1, Nucleotide-binding oligomerization domain-containing protein 2 (Homo sapiens, UniProt Q9HC29); experiment: Antagonist activity at human NOD2 expressed in HEK-Blue cells assessed as inhibition of MDP-stimulated cell activation at 10 uM preincubated for 3 hrs followed by MDP addition measured after 20 hrs by SEAP reporter gene assay
How it was run: (§1)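 HEK-Blue hNOD1 or hNOD2 cells preincubated with compound 3 h, then stimulated 20 h with C12-iE-DAP 50 ng/mL (NOD1) or MDP 100 ng/mL (NOD2); SEAP in supernatant quantified. Primary screen at 10 μM, hits repeated in triplicate; IC50 from dose-response, mean ± SD (n = 3), only for compounds reaching ≥50% inhibition at the screening concentration.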

[2] = molecular target: T1, Nucleotide-binding oligomerization domain-containing protein 2; experiment: Antagonist activity at human NOD2 expressed in HEK-Blue cells assessed as inhibition of MDP-stimulated cell activation at 5 uM preincubated for 3 hrs followed by MDP addition measured after 20 hrs by SEAP reporter gene assay
[3] = molecular target: T1, Nucleotide-binding oligomerization domain-containing protein 2; experiment: Antagonist activity at human NOD2 expressed in HEK-Blue cells assessed as inhibition of MDP-stimulated cell activation preincubated for 3 hrs followed by MDP addition measured after 20 hrs by SEAP reporter gene assay; how it was run: as §1
[4] = molecular target: T2, Nucleotide-binding oligomerization domain-containing protein 1 (Homo sapiens) (UniProt Q9Y239); experiment: Antagonist activity at human NOD1 expressed in HEK-Blue cells assessed as inhibition of C12-iE-DAP-stimulated cell activation at 10 uM preincubated for 3 hrs followed by C12-iE-DAP addition measured after 20 hrs by SEAP reporter gene assay; how it was run: as §1
T2 sequence (whole entry): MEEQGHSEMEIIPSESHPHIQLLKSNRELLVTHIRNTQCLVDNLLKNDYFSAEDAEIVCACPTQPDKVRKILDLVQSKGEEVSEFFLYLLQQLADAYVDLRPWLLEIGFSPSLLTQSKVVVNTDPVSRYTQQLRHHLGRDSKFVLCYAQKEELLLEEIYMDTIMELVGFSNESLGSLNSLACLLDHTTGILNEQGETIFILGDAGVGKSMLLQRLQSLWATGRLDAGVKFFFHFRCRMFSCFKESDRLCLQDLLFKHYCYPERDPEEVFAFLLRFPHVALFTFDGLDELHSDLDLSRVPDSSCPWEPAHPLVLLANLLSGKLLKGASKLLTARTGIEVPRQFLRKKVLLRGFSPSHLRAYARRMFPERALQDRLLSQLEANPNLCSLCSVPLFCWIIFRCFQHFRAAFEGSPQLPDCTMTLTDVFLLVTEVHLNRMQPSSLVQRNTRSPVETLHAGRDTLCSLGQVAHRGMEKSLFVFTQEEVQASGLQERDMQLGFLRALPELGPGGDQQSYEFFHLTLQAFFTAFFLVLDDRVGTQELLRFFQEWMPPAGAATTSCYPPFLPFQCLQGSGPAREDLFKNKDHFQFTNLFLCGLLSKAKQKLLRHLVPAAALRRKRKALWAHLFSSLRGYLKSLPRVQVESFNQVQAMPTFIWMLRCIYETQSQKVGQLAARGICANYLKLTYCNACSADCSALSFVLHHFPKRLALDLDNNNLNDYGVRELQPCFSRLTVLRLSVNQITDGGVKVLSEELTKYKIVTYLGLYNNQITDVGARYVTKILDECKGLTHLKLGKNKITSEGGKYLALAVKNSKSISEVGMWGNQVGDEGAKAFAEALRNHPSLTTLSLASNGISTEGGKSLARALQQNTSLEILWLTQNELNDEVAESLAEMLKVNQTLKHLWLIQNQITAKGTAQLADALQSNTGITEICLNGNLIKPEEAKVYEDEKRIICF

[5] = molecular target: T3, Nucleotide-binding oligomerization domain-containing protein 1 (Homo sapiens, UniProt Q9Y239); experiment: Antagonist activity at human NOD1 expressed in HEK-blue cells assessed as inhibition of C12-iE-DAP-stimulated cell activation preincubated for 3 hrs followed by C12-iE-DAP addition measured after 20 hrs by SEAP reporter gene assay; how it was run: as §1
T3 sequence (Q9Y239 whole entry): T2 sequence (whole entry)

[6] = molecular target: T2, Nucleotide-binding oligomerization domain-containing protein 1 (Homo sapiens); experiment: Antagonist activity at human NOD1 expressed in HEK-blue cells assessed as inhibition of C12-iE-DAP-stimulated cell activation at 5 uM preincubated for 3 hrs followed by C12-iE-DAP addition measured after 20 hrs by SEAP reporter gene assay

T1 sequence (Q9HC29 whole entry, the tested form may be a part): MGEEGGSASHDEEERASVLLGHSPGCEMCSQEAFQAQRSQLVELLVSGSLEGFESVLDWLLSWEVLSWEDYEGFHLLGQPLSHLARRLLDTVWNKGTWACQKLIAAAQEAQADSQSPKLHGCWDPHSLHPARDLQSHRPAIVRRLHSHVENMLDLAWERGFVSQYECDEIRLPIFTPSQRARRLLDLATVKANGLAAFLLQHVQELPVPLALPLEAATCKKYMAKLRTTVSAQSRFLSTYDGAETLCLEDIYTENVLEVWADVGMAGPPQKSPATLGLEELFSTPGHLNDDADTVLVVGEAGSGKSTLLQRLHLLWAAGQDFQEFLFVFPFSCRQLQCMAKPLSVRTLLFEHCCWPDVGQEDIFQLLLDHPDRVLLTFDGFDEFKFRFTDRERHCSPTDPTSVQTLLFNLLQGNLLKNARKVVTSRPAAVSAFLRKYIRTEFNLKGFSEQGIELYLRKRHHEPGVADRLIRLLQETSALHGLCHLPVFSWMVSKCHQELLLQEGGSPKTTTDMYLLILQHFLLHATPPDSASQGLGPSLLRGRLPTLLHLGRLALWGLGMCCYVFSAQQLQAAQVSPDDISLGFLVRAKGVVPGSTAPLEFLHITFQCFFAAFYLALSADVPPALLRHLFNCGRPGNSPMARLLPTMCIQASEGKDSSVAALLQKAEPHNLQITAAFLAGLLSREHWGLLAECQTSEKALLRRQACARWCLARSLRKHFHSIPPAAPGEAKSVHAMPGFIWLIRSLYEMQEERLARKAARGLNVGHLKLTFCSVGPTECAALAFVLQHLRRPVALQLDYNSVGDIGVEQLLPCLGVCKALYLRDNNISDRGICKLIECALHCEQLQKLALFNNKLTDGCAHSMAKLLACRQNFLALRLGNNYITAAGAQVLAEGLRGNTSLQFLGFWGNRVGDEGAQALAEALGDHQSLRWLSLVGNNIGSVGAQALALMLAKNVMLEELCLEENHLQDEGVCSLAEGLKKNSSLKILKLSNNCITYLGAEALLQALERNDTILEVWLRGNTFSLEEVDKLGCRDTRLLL

Row | Compound | inhibition [1] | inhibition [2] | IC50 [3] | inhibition [4] | IC50 [5] | inhibition [6]
1 | COC(=O)CC[C@H]1NC(=O)c2cc(Oc3cccc(N(C)C)c3)c(NC(=O)COCc3cccc(Cl)c3)cc2NC1=O | 84.1% | 71.5% | 2.08 µM | 81.8% | 1.29 µM | 76.7%
2 | CCCCCCCCCCCCNC(=O)CC[C@H]1NC(=O)c2cc(Oc3cccc(N(C)C)c3)c(NC(=O)COCc3ccccc3)cc2NC1=O | 23.1% | 29.1% | – | 48.2% | – | 37.1%
3 | COC(=O)CC[C@@H]1NC(=O)c2cc(Oc3cccc(N(C)C)c3)c(NC(=O)COCc3ccc(C(F)(F)F)cc3)cc2NC1=O | – | 87.8% | 0.59 µM | – | 0.58 µM | 89.6%
4 | CCCNC(=O)CC[C@H]1NC(=O)c2cc(Oc3cccc(N(C)C)c3)c(NC(=O)COCc3ccc(Br)cc3)cc2NC1=O | 31% | 40.3% | – | 50.5% | – | 50.2%
5 | COC(=O)CC[C@H]1NC(=O)c2cc(Oc3cccc(N(C)C)c3)c(NC(=O)COCc3ccc4ccccc4c3)cc2NC1=O | – | 70.9% | 1.58 µM | – | 1.61 µM | 77.7%
6 | CCCNC(=O)CC[C@H]1NC(=O)c2cc(Oc3cccc(N(C)C)c3)c(NC(=O)COCc3ccc(F)cc3)cc2NC1=O | 48.8% | 30.8% | – | 80.1% | 2.81 µM | 68%
7 | CCCNC(=O)CC[C@H]1NC(=O)c2cc(Oc3cccc(N(C)C)c3)c(NC(=O)COCc3ccc(Cl)cc3)cc2NC1=O | 44.6% | 37.6% | – | 47.6% | – | 52.9%
8 | COC(=O)CC[C@H]1NC(=O)c2cc(Oc3cccc(N(C)C)c3Cl)c(NC(=O)COCc3ccc(Cl)cc3)cc2NC1=O | 15.7% | 15.7% | – | 0.08% | – | 21.9%
9 | COC(=O)CC[C@H]1NC(=O)c2cc(Oc3cc(N(C)C)cc(Cl)c3Cl)c(NC(=O)COCc3ccccc3)cc2NC1=O | 6.85% | 9.23% | – | 1.4% | – | -5.19%
10 | COC(=O)CC[C@H]1NC(=O)c2cc(Oc3cc(Cl)cc(N(C)C)c3)c(NC(=O)COCc3ccccc3)cc2NC1=O | 56.5% | 54.9% | 5.05 µM | 4.89% | – | 47.1%
11 | COC(=O)CC[C@H]1NC(=O)c2cc(Oc3cccc(N(C)C)c3Cl)c(NC(=O)COCc3ccccc3)cc2NC1=O | 46% | 44.6% | – | 44.2% | – | 55.8%
12 | C[C@@H]1NC(=O)c2cc(Oc3cccc(N(C)C)c3)c(NC(=O)COCc3ccc(C(F)(F)F)cc3)cc2NC1=O | – | 64.5% | 0.94 µM | – | 1.93 µM | 73.8%
13 | CN(C)C(=O)CC[C@H]1NC(=O)c2cc(Oc3cccc(N(C)C)c3)c(NC(=O)COCc3ccccc3)cc2NC1=O | 35.5% | 31% | – | 68% | 4.95 µM | 43.1%
14 | COC(=O)CC[C@H]1NC(=O)c2cc(Oc3cc(N(C)C)c(Cl)c(Cl)c3Cl)c(NC(=O)COCc3ccccc3)cc2NC1=O | 17.4% | 11.1% | – | 11.1% | – | 16.2%
15 | CCCCCCCCCCCCCCCCNC(=O)CC[C@H]1NC(=O)c2cc(Oc3cccc(N(C)C)c3)c(NC(=O)COCc3ccccc3)cc2NC1=O | -7.1% | -4.77% | – | 27.5% | – | 10.6%
16 | COC(=O)CC[C@H]1NC(=O)c2cc(Oc3cccc(N(C)C)c3)c(NC(=O)COCc3ccc(OC)cc3)cc2NC1=O | 56.5% | 34.1% | 9.51 µM | 21.6% | – | 8.57%
17 | COC(=O)CC[C@H]1NC(=O)c2cc(Oc3cc(N(C)C)ccc3Cl)c(NC(=O)COCc3ccccc3)cc2NC1=O | 7.26% | 11% | – | 29.3% | – | 24.8%

Reference: ChEMBL document CHEMBL4014339, “Discovery of 1,4-Benzodiazepine-2,5-dione (BZD) Derivatives as Dual Nucleotide Binding Oligomerization Domain Containing 1/2 (NOD1/NOD2) Antagonists Sensitizing Paclitaxel (PTX) To Suppress Lewis Lung Carcinoma (LLC) Growth in Vivo” (J Med Chem, 2017)
